Results: ChEMBL document CHEMBL2146445, “Discovery of BIIB042, a Potent, Selective, and Orally Bioavailable γ-Secretase Modulator” (ACS Med Chem Lett, 2011)

Assays:
[1] = Oral bioavailability in rat at 10 mg/kg; format: ADME, organism-based; conditions: in vivo
In short: (§1)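 Single dose to rats, dogs and cynomolgus monkeys. IV at 1 mg/kg in EtOH:PEG400:water (10:40:50), 1 mL/kg. Oral at 10 mg/kg as crystalline HCl salt suspension in 0.5% CMC, 0.2% Tween80, 5 mL/kg. Plasma sampled over 0–24 h. Values are mean ± SD, n = 3.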

[2] = Oral bioavailability in dog at 10 mg/kg; format: ADME, organism-based, Canis lupus familiaris; conditions: in vivo; in short: as §1
[3] = Cmax in dog at 10 mg/kg, po; format: ADME, organism-based, Canis lupus familiaris; set-up: dose 10 mg/kg, route oral; conditions: in vivo
In short: (§2)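 Single oral dose of 10 mg/kg given to rats, dogs or cynomolgus monkeys. The crystalline HCl salt was suspended in 0.5% CMC with 0.2% Tween80 and dosed at 5 mL/kg. […] Parameters are reported as mean ± SD, n = 3.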

[4] = AUC (0 to 24 hrs) in cynomolgus monkey at 10 mg/kg, po; format: ADME, organism-based, Macaca fascicularis; set-up: time < 24 hr, dose 10 mg/kg, route oral; conditions: plasma
[5] = Tmax in rat at 10 mg/kg, po; format: ADME, organism-based; set-up: dose 10 mg/kg, route oral; conditions: in vivo; in short: as §1
[6] = Volume of distribution at steady state in cynomolgus monkey at 1 mg/kg, iv; format: ADME, organism-based, Macaca fascicularis; set-up: dose 1 mg/kg, route intravenous; conditions: in vivo, read-out: Vdss; in short: as §1
[7] = AUC (0 to 24 hrs) in dog at 1 mg/kg, iv; format: ADME, organism-based, Canis lupus familiaris; set-up: time < 24 hr, dose 1 mg/kg, route intravenous; conditions: plasma
In short: (§3)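 Single-dose PK in rats, dogs and cynomolgus monkeys. The compound was given iv at 1 mg/kg in EtOH:PEG400:water (10:40:50) at 1 mL/kg. […] Values are mean ± SD, n = 3.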

[8] = Thermodynamic solubility of the compound; format: physicochemical; conditions: read-out: Therm_solubility
In short: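 Thermodynamic solubility measured on the crystalline HCl salt.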

[9] = Half life in rat at 10 mg/kg, po; format: ADME, organism-based; set-up: dose 10 mg/kg, route oral; conditions: in vivo; in short: as §2
[10] = AUC (0 to 24 hrs) in rat at 1 mg/kg, iv; format: ADME, organism-based; set-up: time < 24 hr, dose 1 mg/kg, route intravenous; conditions: plasma; in short: as §3
[11] = Plasma clearance in rat at 1 mg/kg, iv; format: ADME, organism-based; set-up: dose 1 mg/kg, route intravenous; in short: as §1
[12] = Tmax in dog at 10 mg/kg, po; format: ADME, organism-based, Canis lupus familiaris; set-up: dose 10 mg/kg, route oral; conditions: in vivo; in short: as §1
[13] = Plasma clearance in cynomolgus monkey at 1 mg/kg, iv; format: ADME, organism-based, Macaca fascicularis; set-up: dose 1 mg/kg, route intravenous; in short: as §1
[14] = AUC (0 to 24 hrs) in dog at 10 mg/kg, po; format: ADME, organism-based, Canis lupus familiaris; set-up: time < 24 hr, dose 10 mg/kg, route oral; conditions: plasma
[15] = Tmax in cynomolgus monkey at 10 mg/kg, po; format: ADME, organism-based, Macaca fascicularis; set-up: dose 10 mg/kg, route oral; conditions: in vivo; in short: as §1
[16] = Half life in dog at 10 mg/kg, po; format: ADME, organism-based, Canis lupus familiaris; set-up: dose 10 mg/kg, route oral; conditions: in vivo; in short: as §2
[17] = Half life in cynomolgus monkey at 10 mg/kg, po; format: ADME, organism-based, Macaca fascicularis; set-up: dose 10 mg/kg, route oral; conditions: in vivo; in short: as §2
[18] = Volume of distribution at steady state in dog at 1 mg/kg, iv; format: ADME, organism-based, Canis lupus familiaris; set-up: dose 1 mg/kg, route intravenous; conditions: in vivo, read-out: Vdss; in short: as §1
[19] = Half life in cynomolgus monkey at 1 mg/kg, iv; format: ADME, organism-based, Macaca fascicularis; set-up: dose 1 mg/kg, route intravenous; conditions: in vivo; in short: as §3
[20] = Cmax in rat at 10 mg/kg, po; format: ADME, organism-based; set-up: dose 10 mg/kg, route oral; conditions: in vivo; in short: as §2
[21] = AUC (0 to 24 hrs) in rat at 10 mg/kg, po; format: ADME, organism-based; set-up: time < 24 hr, dose 10 mg/kg, route oral; conditions: plasma
[22] = Half life in dog at 1 mg/kg, iv; format: ADME, organism-based, Canis lupus familiaris; set-up: dose 1 mg/kg, route intravenous; conditions: in vivo; in short: as §3
[23] = Plasma clearance in dog at 1 mg/kg, iv; format: ADME, organism-based, Canis lupus familiaris; set-up: dose 1 mg/kg, route intravenous; in short: as §1
[24] = Oral bioavailability in cynomolgus monkey at 10 mg/kg; format: ADME, organism-based, Macaca fascicularis; conditions: in vivo; in short: as §1
[25] = AUC (0 to 24 hrs) in cynomolgus monkey at 1 mg/kg, iv; format: ADME, organism-based, Macaca fascicularis; set-up: time < 24 hr, dose 1 mg/kg, route intravenous; conditions: plasma; in short: as §3
[26] = Cmax in cynomolgus monkey at 10 mg/kg, po; format: ADME, organism-based, Macaca fascicularis; set-up: dose 10 mg/kg, route oral; conditions: in vivo; in short: as §2
[27] = Half life in rat at 1 mg/kg, iv; format: ADME, organism-based; set-up: dose 1 mg/kg, route intravenous; conditions: in vivo; in short: as §3
[28] = Volume of distribution at steady state in rat at 1 mg/kg, iv; format: ADME, organism-based; set-up: dose 1 mg/kg, route intravenous; conditions: in vivo, read-out: Vdss; in short: as §1

- bioavailability [1]: 47%
- bioavailability [2]: 44%
- Cmax [3]: 1400 ng/mL
- AUC(0-t) at 24 h [4]: 48000 ng·h/mL
- Tmax [5]: 1.7 h
- Vd [6]: 1.7 L/kg
- AUC(0-t) at 24 h [7]: 1200 ng·h/mL
- solubility thermodynamic [8]: 20 µg/mL
- half-life [9]: 6.6 h
- AUC(0-t) at 24 h [10]: 10400 ng·h/mL
- clearance [11]: 1.5 mL/min/kg
- Tmax [12]: 1.3 h
- clearance [13]: 3.7 mL/min/kg
- AUC(0-t) at 24 h [14]: 5200 ng·h/mL
- Tmax [15]: 2 h
- half-life [16]: 2.3 h
- half-life [17]: 25 h
- Vd [18]: 0.9 L/kg
- half-life [19]: 11.2 h
- Cmax [20]: 6000 ng/mL
- AUC(0-t) at 24 h [21]: 49700 ng·h/mL
- half-life [22]: 1.3 h
- clearance [23]: 14 mL/min/kg
- bioavailability [24]: 106%
- AUC(0-t) at 24 h [25]: 4700 ng·h/mL
- Cmax [26]: 5900 ng/mL
- half-life [27]: 7.2 h
- Vd [28]: 0.8 L/kg
SMILES: CC1CCN([C@H](c2ccc(F)cc2)c2ccc([C@@H](C)C(=O)O)cc2-c2ccc(C(F)(F)F)cc2)CC1.Cl
